Assay results from different studies.
Protocols differ between the studies behind these lines.
Target: Serine/threonine-protein kinase 36 (STK36, Homo sapiens, UniProt Q9NRP7)
One construct used (Q9NRP7 1-1315): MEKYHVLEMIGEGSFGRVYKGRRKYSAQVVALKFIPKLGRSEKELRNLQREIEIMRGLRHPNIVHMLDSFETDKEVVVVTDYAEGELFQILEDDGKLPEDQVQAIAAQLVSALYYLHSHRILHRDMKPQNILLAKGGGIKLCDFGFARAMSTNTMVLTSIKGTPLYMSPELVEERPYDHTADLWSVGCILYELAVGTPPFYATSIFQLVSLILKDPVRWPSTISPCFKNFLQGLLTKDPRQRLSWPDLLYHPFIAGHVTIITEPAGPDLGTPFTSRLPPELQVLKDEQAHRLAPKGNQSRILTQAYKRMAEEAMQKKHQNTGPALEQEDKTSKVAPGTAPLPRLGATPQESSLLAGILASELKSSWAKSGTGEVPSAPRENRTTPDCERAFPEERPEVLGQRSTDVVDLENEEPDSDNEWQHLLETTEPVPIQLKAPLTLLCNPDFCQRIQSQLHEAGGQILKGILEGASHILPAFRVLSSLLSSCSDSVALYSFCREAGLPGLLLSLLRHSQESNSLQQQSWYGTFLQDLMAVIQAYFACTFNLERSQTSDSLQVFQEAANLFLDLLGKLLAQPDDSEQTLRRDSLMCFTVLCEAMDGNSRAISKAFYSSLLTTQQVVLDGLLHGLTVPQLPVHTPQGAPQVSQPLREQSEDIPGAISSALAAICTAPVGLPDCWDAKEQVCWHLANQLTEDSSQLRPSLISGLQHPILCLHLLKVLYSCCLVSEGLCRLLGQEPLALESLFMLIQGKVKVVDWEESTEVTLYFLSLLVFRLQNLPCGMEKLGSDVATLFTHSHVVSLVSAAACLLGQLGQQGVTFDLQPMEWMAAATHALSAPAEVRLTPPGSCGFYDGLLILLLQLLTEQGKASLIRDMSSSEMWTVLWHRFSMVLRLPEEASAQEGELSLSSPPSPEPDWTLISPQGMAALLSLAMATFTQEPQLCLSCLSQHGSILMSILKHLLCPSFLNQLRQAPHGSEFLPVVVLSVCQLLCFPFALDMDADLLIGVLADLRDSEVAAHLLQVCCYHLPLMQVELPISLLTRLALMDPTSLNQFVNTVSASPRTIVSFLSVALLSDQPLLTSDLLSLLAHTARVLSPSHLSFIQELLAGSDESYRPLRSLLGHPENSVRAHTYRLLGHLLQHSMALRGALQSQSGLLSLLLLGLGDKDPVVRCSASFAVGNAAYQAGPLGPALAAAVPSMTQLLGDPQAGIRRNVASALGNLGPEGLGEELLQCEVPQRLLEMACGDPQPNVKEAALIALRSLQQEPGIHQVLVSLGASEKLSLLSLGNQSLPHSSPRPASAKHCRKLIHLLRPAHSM

SMILES | effect on | method | tested at | remaining binding
N[C@@H]1CCN(c2nccc(-c3cnn4ncccc34)n2)C1 | binding | – | 1 µM | 77%
O=C(c1ccc(Nc2ncc(Cl)c(-c3cc4ccccc4s3)n2)cc1)N1CCC(N2CCCC2)CC1 | binding | competition with immobilised ligand | 1 µM | 3.4%
CN(C)c1ncc(F)c(-c2cnn3ncccc23)n1 | binding | – | 1 µM | 100%
CN1CCN(c2cnc3c(C4CCN(C(=O)c5ccc(OC(F)(F)F)cc5N)CC4)ncnc3c2)CC1 | cell-free assay | competition with immobilised ligand | 1 µM | 75%
O=C(c1ccc(Nc2ncc(Cl)c(-c3ccc(Cl)s3)n2)cc1)N1CCC(N2CCCC2)CC1 | binding | competition with immobilised ligand | 1 µM | 3.9%
CC1CCCN1c1nccc(-c2cnn3ncccc23)n1 (stereo not shown) | binding | – | 1 µM | 100%
O=C(c1ccc(Nc2nccc(-c3cc4ccccc4s3)n2)cc1)N1CCC(N2CCCC2)CC1 | binding | competition with immobilised ligand | 1 µM | 11%
O=C(Nc1c[nH]nc1C(=O)NC1CCNCC1)c1cc(F)cc(F)c1 | binding | competition with immobilised ligand | 1 µM | 100%
c1cncc(-c2cccc(Nc3nccc(NC4CCCCC4)n3)c2)c1 | binding | competition with immobilised ligand | 10 µM | 49%
F[C@@H]1CCN(c2nccc(-c3cnn4ncccc34)n2)C1 | binding | – | 1 µM | 90%
c1ccc(N2CCN(Cc3nc4ccccc4[nH]3)CC2)nc1 | binding | competition with immobilised ligand | 1 µM | 84%
CN(c1nccc(-c2cnn3ncccc23)n1)C1CC1 | binding | – | 1 µM | 100%
COc1ncc2cc3ccccc3nc2c1C#N | cell-free assay | competition with immobilised ligand | 5 µM | 88%
Nc1ncc2c(n1)-c1c([nH]c3ccc(C#CC4CC4)cc13)CCCC2 | binding | competition with immobilised ligand | 1 µM | 100%
CC(=O)Nc1c(C(C)=O)c(=O)n(C)c2nc(-c3ccc(Cl)cc3Cl)c(-c3ccc(Cl)cc3)cc12 | cell-free assay | competition with immobilised ligand | 1 µM | 92%
COc1cnc(Nc2cccc(S(N)(=O)=O)c2)nc1N1CCN(c2ccccc2)C(=O)C1 | binding | competition with immobilised ligand | 1 µM | 100%
CS(=O)(=O)N1CCCC(NC(=O)[C@H](CCC2CCCCC2)NC(=O)c2ccc(CNc3ncnc4c3nnn4-c3ccccc3)cc2)C1 (stereo partly shown) | cell-free assay | competition with immobilised ligand | 0.1 µM | 97%
C[C@H]1CCN(c2nccc(-c3cnn4ncccc34)n2)C1 | binding | – | 1 µM | 100%
Cc1nc(N2CC[C@@H](O)C2)ncc1-c1cc(C(F)(F)F)cc2[nH]ncc12 | binding | competition with immobilised ligand | 1 µM | 100%
C=CC(=O)N1CCC(C(=O)NCC(=O)N2CCN(c3nc(-c4cnc(N)nc4C(F)F)nc(N4CCOCC4)n3)CC2)CC1 | binding | competition with immobilised ligand | 1 µM | 95%
CN(C)c1nccc(-c2cnc3ncccn23)n1 | binding | – | 1 µM | 99%
CNCc1ccccc1-c1csc([C@H](C)Nc2nc(C)nc3cc(OC)c(OC)cc23)c1 | cell-free assay | competition with immobilised ligand | 1 µM | 100%
